Laboratory results reported in ChEMBL document CHEMBL1148747, “Structure-activity relationship studies of spinorphin as a potent and selective human P2X(3) receptor antagonist” (J Med Chem, 2007).
Active and inactive are the calls of the source. No cut-off for these calls is given here. Residues, ends and D or L forms follow the SMILES beside them.

Experiments:
[1] = molecular target: T1, P2X purinoceptor 1 (Mus musculus) (UniProt P51576); assay: Antagonist activity at mouse recombinant P2X1 receptor expressed in Xenopus oocytes assessed as inhibition of ATP-induced ion current at 10 uM by two electrode voltage clamping technique; format: functional, cell-based; settings: Oocyte
T1 sequence (whole entry): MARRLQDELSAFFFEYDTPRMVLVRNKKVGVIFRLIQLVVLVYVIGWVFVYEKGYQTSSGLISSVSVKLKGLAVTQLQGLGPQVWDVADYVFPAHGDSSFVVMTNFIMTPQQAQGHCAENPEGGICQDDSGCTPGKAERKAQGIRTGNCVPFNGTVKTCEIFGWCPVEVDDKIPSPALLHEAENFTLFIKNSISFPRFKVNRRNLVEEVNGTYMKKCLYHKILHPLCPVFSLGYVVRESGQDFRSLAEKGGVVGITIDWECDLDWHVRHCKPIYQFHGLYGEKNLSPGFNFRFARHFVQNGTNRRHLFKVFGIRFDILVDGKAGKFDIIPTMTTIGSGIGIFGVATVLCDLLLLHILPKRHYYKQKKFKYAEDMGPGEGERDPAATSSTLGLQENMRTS
Summary of the method: (§1)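 Defolliculated Xenopus oocytes injected with receptor cRNA (40 nL, 1 µg/mL). Incubated 24 h at 18 °C in Barth's solution, then kept at 4 °C for up to 12 days. Two-electrode voltage clamp at Vh -90 mV in Ringer's solution (Ba2+, pH 7.5, 18 °C). Peptide applied 20 min before 2 µM ATP; current inhibition measured against ATP-alone control; n = 4.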

[2] = molecular target: T2, P2X purinoceptor 7 (Homo sapiens) (UniProt Q99572); assay: Antagonist activity at human recombinant P2X7 receptor expressed in HEK293 cells assessed as BzATP-induced ethidium accumulation at 10 uM; format: functional, cell-based
T2 sequence (whole entry): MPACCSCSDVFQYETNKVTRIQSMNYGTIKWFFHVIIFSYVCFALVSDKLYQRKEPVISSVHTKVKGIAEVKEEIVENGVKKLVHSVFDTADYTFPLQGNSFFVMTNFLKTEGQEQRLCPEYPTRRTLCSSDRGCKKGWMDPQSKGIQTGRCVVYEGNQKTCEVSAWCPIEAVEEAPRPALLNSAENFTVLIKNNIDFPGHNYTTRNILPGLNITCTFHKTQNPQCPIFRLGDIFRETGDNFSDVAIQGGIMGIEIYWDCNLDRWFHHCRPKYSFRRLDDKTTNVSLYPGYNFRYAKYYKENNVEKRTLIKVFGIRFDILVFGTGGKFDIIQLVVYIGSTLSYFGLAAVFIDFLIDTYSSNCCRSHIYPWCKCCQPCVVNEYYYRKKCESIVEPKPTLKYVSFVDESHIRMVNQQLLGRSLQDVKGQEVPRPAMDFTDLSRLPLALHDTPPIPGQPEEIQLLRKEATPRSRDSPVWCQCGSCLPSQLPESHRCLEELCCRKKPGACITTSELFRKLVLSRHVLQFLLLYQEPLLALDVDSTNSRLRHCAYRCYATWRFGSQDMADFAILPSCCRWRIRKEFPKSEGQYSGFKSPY
Summary of the method: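 HEK293 cells expressing human P2X7, grown in DMEM with 10% FBS. Cells resuspended in HEPES/KCl/glucose/EDTA buffer (pH 7.4) with 100 µM ethidium bromide, 2 × 10^5 cells/well. 6 µM BzATP given together with 10 µM compound, no preincubation. After 120 min at 37 °C, ethidium fluorescence read (ex 530/em 590 nm). Mean ± SEM, n = 3.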

[3] = molecular target: T3, P2X purinoceptor 3 (Homo sapiens) (UniProt P56373); assay: Antagonist activity at human recombinant P2X3 receptor expressed in Xenopus oocytes assessed as inhibition of ATP-induced ion current at 10 uM by two electrode voltage clamping technique; format: functional, cell-based; settings: Oocyte; summary of the method: as §1
T3 sequence (whole entry): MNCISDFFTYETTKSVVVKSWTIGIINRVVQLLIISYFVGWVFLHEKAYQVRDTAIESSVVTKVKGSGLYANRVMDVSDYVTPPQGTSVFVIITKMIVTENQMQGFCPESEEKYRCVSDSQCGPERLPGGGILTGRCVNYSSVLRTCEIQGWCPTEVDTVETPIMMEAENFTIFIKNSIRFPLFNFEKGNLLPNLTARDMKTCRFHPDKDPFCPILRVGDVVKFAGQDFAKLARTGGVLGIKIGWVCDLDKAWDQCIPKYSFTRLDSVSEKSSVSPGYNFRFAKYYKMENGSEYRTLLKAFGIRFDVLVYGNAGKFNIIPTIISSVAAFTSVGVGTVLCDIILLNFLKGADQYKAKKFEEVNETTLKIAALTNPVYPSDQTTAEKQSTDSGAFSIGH

[4] = molecular target: T3, P2X purinoceptor 3 (Homo sapiens); assay: Antagonist activity at human recombinant P2X3 receptor expressed in Xenopus oocytes assessed as inhibition of ATP-induced ion current at 100 nM by two electrode voltage clamping technique; settings: Oocyte
P2X purinoceptor 3 [5] = molecular target: T4, P2X purinoceptor 3 (Homo sapiens, UniProt P56373); assay: Antagonist activity at human P2X3 receptor expressed in Xenopus oocytes assessed as inhibition of ATP-induced ion current by two electrode voltage clamping technique; format: functional, cell-based, Oocyte; summary of the method: as §1
T4 sequence (P56373 whole entry): T3 sequence (whole entry)

[6] = molecular target: T1, P2X purinoceptor 1 (Mus musculus); assay: Antagonist activity at mouse recombinant P2X1 receptor expressed in Xenopus oocytes assessed as inhibition of ATP-induced ion current at 100 nM by two electrode voltage clamping technique; settings: Oocyte
P2X purinoceptor 3 [7] = molecular target: T4, P2X purinoceptor 3; assay: Antagonist activity at human recombinant P2X3 receptor expressed in Xenopus oocytes assessed as inhibition of ATP-induced ion current in presence of 20 nM LVVYPWA peptide by two electrode voltage clamping technique; format: functional, cell-based, Oocyte

| Compound | inhibition [1] [%] | Activity [2] | inhibition [4] [%] | also measured |
| --- | --- | --- | --- | --- |
| CC(C)C[C@@H](NC(=O)[C@H](NC(=O)[C@H](NC(=O)[C@@H](Cc1ccc(O)cc1)NC(=O)[C@H]1CCCN1C(=O)[C@@H](Cc1c[nH]c2ccccc12)NC(=O)[C@H](N)[C@@H](C)O)C(C)C)C(C)C)C(=O)O | 15.5 | inactive | – | – |
| C[C@@H](O)[C@H](NC(=O)[C@H](Cc1c[nH]c2ccccc12)NC(=O)[C@@H]1CCCN1)C(=O)O (H-Pro-Trp-Thr-OH) | – | – | – | inhibition [3]: 32.7% |
| N[C@@H](Cc1ccc(O)cc1)C(=O)N1CCC[C@H]1C(=O)N[C@@H](Cc1c[nH]c2ccccc12)C(=O)O (H-Tyr-Pro-Trp-OH) | – | – | – | inhibition [3]: 15.6% |
| CC(C)[C@H](N)C(=O)N[C@@H](Cc1ccc(O)cc1)C(=O)N1CCC[C@H]1C(=O)N[C@@H](Cc1c[nH]c2ccccc12)C(=O)O (H-VYPW-OH) | – | – | – | Activity [3]: inactive |
| CC(C)[C@H](N)C(=O)N[C@@H](Cc1ccc(O)cc1)C(=O)N1CCC[C@H]1C(=O)O (H-Val-Tyr-Pro-OH) | – | – | – | inhibition [3]: 16.2% |
| C[C@@H](O)[C@H](NC(=O)[C@H](Cc1c[nH]c2ccccc12)NC(=O)[C@@H]1CCCN1C(=O)[C@@H](N)Cc1ccc(O)cc1)C(=O)O (H-YPWT-OH) | – | – | – | inhibition [3]: 13.3% |
| CC(C)[C@@H]1NC(=O)[C@H](C)NC(=O)[C@H]([C@@H](C)O)NC(=O)[C@H](Cc2c[nH]c3ccccc23)NC(=O)[C@@H]2CCCN2C(=O)[C@H](Cc2ccc(O)cc2)NC(=O)[C@H](C(C)C)NC1=O (HELM PEPTIDE1{A.V.V.Y.P.W.T}$PEPTIDE1,PEPTIDE1,1:R1-7:R2$$$V2.0) | 6.4 | inactive | 11.4 | – |
| CC(C)C[C@@H]1NC(=O)[C@H]([C@@H](C)O)NC(=O)[C@H](Cc2c[nH]c3ccccc23)NC(=O)[C@@H]2CCCN2C(=O)[C@H](Cc2ccc(O)cc2)NC(=O)[C@H](C(C)C)NC(=O)[C@H](C(C)C)NC1=O (HELM PEPTIDE1{L.V.V.Y.P.W.T}$PEPTIDE1,PEPTIDE1,1:R1-7:R2$$$V2.0) | 11.5 | – | 36.3 | IC50 (P2X purinoceptor 3 [5]): 82.4 nM; inhibition [2]: 8.8% |
| Cc1nc(/N=N/c2cc(S(=O)(=O)O)ccc2S(=O)(=O)O)c(COP(=O)(O)O)c(C=O)c1O [ISOPPADS] | – | – | 48.3 | inhibition [6]: 64.2%; IC50 (P2X purinoceptor 3 [5]): 108 nM |
| H-AVVYPWT-OH | – | inactive | 82.5 | IC50 (P2X purinoceptor 3 [5]): 14.3 nM; Activity [1]: inactive |
| H-LAVYPWT-OH | 8.1 | – | 48.4 | IC50 (P2X purinoceptor 3 [5]): 32.4 nM; inhibition [2]: 7.6% |
| H-LVAYPWT-OH | – | inactive | 53.4 | Activity [1]: inactive |
| H-LVVAPWT-OH | – | inactive | 52.3 | Activity [1]: inactive |
| H-LVVYAWT-OH | – | inactive | 12.9 | Activity [1]: inactive |
| H-LVVYPAT-OH | 4.2 | – | 17 | inhibition [2]: 16.7% |
| H-LVVYPWT-OH [SPINORPHIN] | 7.4 | – | 67.2 | IC50 (P2X purinoceptor 3 [5]): 0.0083 nM; IC50 (P2X purinoceptor 3 [7]): 0.0481 nM; inhibition [2]: 8.3% |
| H-VVYPWT-OH | – | – | – | inhibition [3]: 29.3% |
| H-VYPWT-OH | – | – | – | Activity [3]: inactive |
